# Experimental data taken from ChEMBL document CHEMBL1134407, “Novel seco cyclopropa[c]pyrrolo[3,2-e]indole bisalkylators bearing a 3,3'-arylenebisacryloyl group as a linker” (J Med Chem, 2001).
# Experiments:
# [1] = tested on: HeLa; assay: Inhibitory activity against HeLaS3 human uterine cervix carcinoma cells; format: functional, cell-based
# In short: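 HeLaS3 human uterine cervix carcinoma cells were exposed to the drug. The value is the drug concentration that inhibits cell growth by 50%.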
# [2] = organism: Mus musculus; assay: Percentage tumor growth inhibition as compared with the untreated group; format: functional; parameters: concentration or dose not given beside the values
# [3] = organism: Mus musculus; assay: Percentage change in body weight; format: functional
# [4] = organism: Mus musculus; assay: Ratio between maximum dose within 10% body weight loss to tumor growth inhibition; format: functional
# [5] = tested on: Homo sapiens; assay: Antitumor activity against human colon CX-1 tumor Xenografts in Athymic mice at a dose of 15.6 micro g/kg; format: functional
# In short: (§1)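 Athymic mice bearing human colon CX-1 tumour xenografts. Dose given in µg/kg. Read-out is percent tumour growth inhibition (TGI) relative to the untreated group.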
# [6] = tested on: Homo sapiens; assay: Antitumor activity against human colon CX-1 tumor Xenografts in Athymic mice at a dose of 7.81 micro g/kg; format: functional; in short: as §1
# [7] = tested on: A2780; assay: Cytotoxicity against human cancer cell lines A2780 (ovarian); format: functional, cell-based
# [8] = tested on: DLD-1; assay: Cytotoxicity against human cancer cell lines DLD-1 of colon.; format: functional, cell-based
# [9] = tested on: KATO III stomach cancer cell line; assay: Cytotoxicity against human cancer cell lines KATO III (gastric); format: functional, cell-based
# [10] = tested on: PC-3; assay: Cytotoxicity against human cancer cell lines PC-3 of lung; format: functional, cell-based
# [11] = tested on: SBC-3; assay: Cytotoxicity against human cancer cell lines SBC-3 of lung; format: functional, cell-based
# [12] = Cytotoxicity against human cancer cell lines SBC-3 /ADR of lung (adriamycin resistant); format: functional, cell-based
# [13] = tested on: ZR-75-1; assay: Cytotoxicity against human cancer cell lines ZR-75-1 of breast.; format: functional, cell-based
# [14] = tested on: Homo sapiens; assay: Antitumor activity against human colon CX-1 tumor Xenografts in Athymic mice at a dose of 3.91 micro g/kg; format: functional
# In short: (§2)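 Athymic mice carried implanted human colon CX-1 tumor xenografts. Each line gives the dose in μg/kg. Read-out is percentage tumor growth inhibition relative to the untreated group.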
# [15] = tested on: Homo sapiens; assay: Antitumor activity against human colon CX-1 tumor Xenografts in Athymic mice at a dose of 9180 micro g/kg; format: functional; in short: as §2
# [16] = Homo sapiens, HeLa, read-out: IC50
Structure (SMILES),"IC50 [1, 16] [ng/mL]",Inhibition [2] [%],Body weight change [3] [%],Ratio [4],other results
COC(=O)c1c(C(F)(F)F)[nH]c2c(O)cc3c(c12)[C@H](CCl)CN3C(=O)/C=C/c1ccc(/C=C/C(=O)N2C[C@@H](CCl)c3c2cc(O)c2[nH]c(C(F)(F)F)c(C(=O)OC)c32)c2c(OC)ccc(OC)c12,0.00934,–,–,–,–
COC(=O)c1c(C(F)(F)F)[nH]c2c(O)cc3c(c12)[C@H](CCl)CN3C(=O)/C=C/c1ccc(/C=C/C(=O)N2C[C@@H](CCl)c3c2cc(O)c2[nH]c(C(F)(F)F)c(C(=O)OC)c32)c2c1OCO2,0.00595,90,-2,13.3,–
COC(=O)c1c(C(F)(F)F)[nH]c2c(O)cc3c(c12)[C@H](CCl)CN3C(=O)/C=C/c1ccc(/C=C/C(=O)N2C[C@@H](CCl)c3c2cc(O)c2[nH]c(C(F)(F)F)c(C(=O)OC)c32)c2c1C(=O)c1ccccc1C2=O,0.523,84,-4,6.6,–
COC(=O)c1c(C(F)(F)F)[nH]c2c(O)cc3c(c12)[C@H](CCl)CN3C(=O)c1cc2cc(-c3ccc4[nH]c(C(=O)N5C[C@@H](CCl)c6c5cc(O)c5[nH]c(C(F)(F)F)c(C(=O)OC)c65)cc4c3)ccc2[nH]1,–,84,1,3.3,IC50 ([1]; hela): 0.0049 ng/mL
COC(=O)c1c(C(F)(F)F)[nH]c2c(O)cc3c(c12)[C@H](CCl)CN3C(=O)/C=C/c1ccc(-c2ccc(/C=C/C(=O)N3C[C@@H](CCl)c4c3cc(O)c3[nH]c(C(F)(F)F)c(C(=O)OC)c43)cn2)nc1,0.0198,88,4,3.6,–
Cc1c[nH]c2c(O)cc3c(c12)[C@H](CCl)CN3C(=O)c1cc2cc(NC(=O)Nc3ccc4[nH]c(C(=O)N5C[C@@H](CCl)c6c5cc(O)c5[nH]cc(C)c65)cc4c3)ccc2[nH]1 [BIZELESIN],–,90,-3,8.4,Inhibition [5]: 56%; Inhibition [6]: 53%
COC(=O)c1c(C(F)(F)F)[nH]c2c(O)cc3c(c12)[C@H](CCl)CN3C(=O)/C=C/c1ccc(-c2ccc(/C=C/C(=O)N3C[C@@H](CCl)c4c3cc(O)c3[nH]c(C(F)(F)F)c(C(=O)OC)c43)cc2)cc1,0.141,83,4,3.7,–
COC(=O)c1c(C(F)(F)F)[nH]c2c(O)cc3c(c12)[C@H](CCl)CN3C(=O)/C=C/c1cc(OC)c(/C=C/C(=O)N2C[C@@H](CCl)c3c2cc(O)c2[nH]c(C(F)(F)F)c(C(=O)OC)c32)cc1OC,9.71,81,3,>6.5,–
COC(=O)c1c(C(F)(F)F)[nH]c2c(O)cc3c(c12)[C@H](CCl)CN3C(=O)/C=C/c1ccc(-c2ccc(-c3ccc(/C=C/C(=O)N4C[C@@H](CCl)c5c4cc(O)c4[nH]c(C(F)(F)F)c(C(=O)OC)c54)cc3)cc2)cc1,48.3,84,-11,–,–
COC(=O)c1c(C(F)(F)F)[nH]c2c(O)cc3c(c12)[C@H](CCl)CN3C(=O)/C=C/c1ccc(/C=C/C(=O)N2C[C@@H](CCl)c3c2cc(O)c2[nH]c(C(F)(F)F)c(C(=O)OC)c32)c2c1OCCO2,–,91,3,9,IC50 ([1]; hela): 0.00276 ng/mL
COC(=O)c1c(C(F)(F)F)[nH]c2c(O)cc3c(c12)[C@H](CCl)CN3C(=O)/C=C/c1cccc(/C=C/C(=O)N2C[C@@H](CCl)c3c2cc(O)c2[nH]c(C(F)(F)F)c(C(=O)OC)c32)c1,54.6,91,-5,–,–
COC(=O)c1c(C(F)(F)F)[nH]c2c(O)cc3c(c12)[C@H](CCl)CN3C(=O)/C=C/c1ccccc1/C=C/C(=O)N1C[C@@H](CCl)c2c1cc(O)c1[nH]c(C(F)(F)F)c(C(=O)OC)c21,87.6,70,-6,–,–
COC(=O)c1c(C(F)(F)F)[nH]c2c(O)cc3c(c12)[C@H](CCl)CN3C(=O)/C=C/c1cccc(-c2ccc(-c3cccc(/C=C/C(=O)N4C[C@@H](CCl)c5c4cc(O)c4[nH]c(C(F)(F)F)c(C(=O)OC)c54)c3)cc2)c1,> 100,–,–,–,–
COC(=O)c1c(C(F)(F)F)[nH]c2c(O)cc3c(c12)[C@H](CCl)CN3C(=O)/C=C/c1c2ccccc2c(/C=C/C(=O)N2C[C@@H](CCl)c3c2cc(O)c2[nH]c(C(F)(F)F)c(C(=O)OC)c32)c2ccccc12,1.51,75,-18,–,–
COC(=O)c1c(C(F)(F)F)[nH]c2c(O)cc3c(c12)[C@H](CCl)CN3C(=O)/C=C/c1ccc(/C=C/C(=O)N2C[C@@H](CCl)c3c2cc(O)c2[nH]c(C(F)(F)F)c(C(=O)OC)c32)c(OC)c1OC,–,89,-1,4.6,IC50 ([1]; hela): 0.00158 ng/mL
COC(=O)c1c(C(F)(F)F)[nH]c2c(O)cc3c(c12)[C@H](CCl)CN3C(=O)/C=C/c1ccc(/C=C/C(=O)N2C[C@@H](CCl)c3c2cc(O)c2[nH]c(C(F)(F)F)c(C(=O)OC)c32)cc1,–,89,-5,30.7,IC50 ([7]; a2780): 0.000397 ng/mL; IC50 [8]: 0.0149 ng/mL; IC50 ([1]; hela): 0.00274 ng/mL; IC50 [9]: 0.816 ng/mL; IC50 [10]: 0.148 ng/mL; IC50 ([11]; sbc-3): 0.00122 ng/mL; IC50 [12]: 0.00349 ng/mL; IC50 ([13]; zr-75-1): 0.00463 ng/mL; Inhibition [14]: 77%; Inhibition [6]: 83%
COC(=O)c1c(C(F)(F)F)[nH]c2c(O)cc3c(c12)[C@H](CCl)CN3C(=O)/C=C/c1ccc(/C=C/C(=O)N2C[C@@H](CCl)c3c2cc(O)c2[nH]c(C(F)(F)F)c(C(=O)OC)c32)c2ccccc12,0.011,85,3,7.4,–
CO[C@@]12[C@H](COC(N)=O)C3=C(C(=O)C(C)=C(N)C3=O)N1C[C@@H]1N[C@@H]12 [MITOMYCIN],–,–,–,–,Inhibition [15]: 65%
COC(=O)c1c(C(F)(F)F)[nH]c2c(O)cc3c(c12)[C@H](CCl)CN3C(=O)/C=C/c1ccc(/C=C/C(=O)N2C[C@@H](CCl)c3c2cc(O)c2[nH]c(C(F)(F)F)c(C(=O)OC)c32)c2cc3ccccc3cc12,3.25,82,-6,3.5,–
COc1cccc2c1C(=O)c1c(O)c3c(c(O)c1C2=O)C[C@@](O)(C(=O)CO)C[C@@H]3O[C@H]1C[C@H](N)[C@H](O)[C@H](C)O1 [DOXORUBICIN],–,–,–,–,"IC50 ([7]; Homo sapiens, A2780, read-out: IC50): 12.1 ng/mL; IC50 [8]: 136 ng/mL; IC50 [9]: 905 ng/mL; IC50 ([11]; Homo sapiens, SBC-3, read-out: IC50): 11.2 ng/mL; IC50 [12]: 129 ng/mL; IC50 ([13]; Homo sapiens, ZR-75-1, read-out: IC50): 6.39 ng/mL"
CCc1c(/C=C/C(=O)N2C[C@@H](CCl)c3c2cc(O)c2[nH]c(C(F)(F)F)c(C(=O)OC)c32)ccc(/C=C/C(=O)N2C[C@@H](CCl)c3c2cc(O)c2[nH]c(C(F)(F)F)c(C(=O)OC)c32)c1CC,–,–,–,–,IC50 ([1]; hela): 0.00138 ng/mL
